Assay results as given in ChEMBL document CHEMBL4033676, “Design, synthesis and biological evaluation of 3,4-dihydro-2(1H)-quinoline-O-alkylamine derivatives as new multipotent cholinesterase/monoamine oxidase inhibitors for the treatment of Alzheimer's disease” (Bioorg Med Chem, 2017).
Active and inactive are the calls of the source. The calls are words filed in the database; no cut-off is given here.

Key:
[1] = physchem; details: PAMPA
[2] = organism: Rattus norvegicus; assay: Selectivity index, ratio of IC50 for rat serum BuChE to IC50 for 5% rat cortex homogenate AChE
[3] = target: Acetylcholinesterase (Electrophorus electricus, UniProt O42275); assay: Inhibition of electric eel AChE using acetylthiocholine chloride as substrate after 15 mins by Ellman's method
[4] = target: Cholinesterase (Equus caballus, UniProt P81908); assay: Inhibition of equine serum BuChE using butyrylthiocholine chloride as substrate after 15 mins by Ellman's method
In short: (§1)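 Ellman assay. Equine serum or rat serum BuChE pre-incubated with test compound at various concentrations (DMSO <1%) in 0.1 M phosphate buffer pH 8.0 for 15 min at 37°C. DTNB (0.2%) added, absorbance read at 412 nm. Inhibition % = (1−Ai/Ac)×100. IC50 is the mean of three independent experiments, each run in triplicate.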

[5] = target: T1, Acetylcholinesterase (Rattus norvegicus, UniProt P37136)
T1 sequence (P37136 whole entry): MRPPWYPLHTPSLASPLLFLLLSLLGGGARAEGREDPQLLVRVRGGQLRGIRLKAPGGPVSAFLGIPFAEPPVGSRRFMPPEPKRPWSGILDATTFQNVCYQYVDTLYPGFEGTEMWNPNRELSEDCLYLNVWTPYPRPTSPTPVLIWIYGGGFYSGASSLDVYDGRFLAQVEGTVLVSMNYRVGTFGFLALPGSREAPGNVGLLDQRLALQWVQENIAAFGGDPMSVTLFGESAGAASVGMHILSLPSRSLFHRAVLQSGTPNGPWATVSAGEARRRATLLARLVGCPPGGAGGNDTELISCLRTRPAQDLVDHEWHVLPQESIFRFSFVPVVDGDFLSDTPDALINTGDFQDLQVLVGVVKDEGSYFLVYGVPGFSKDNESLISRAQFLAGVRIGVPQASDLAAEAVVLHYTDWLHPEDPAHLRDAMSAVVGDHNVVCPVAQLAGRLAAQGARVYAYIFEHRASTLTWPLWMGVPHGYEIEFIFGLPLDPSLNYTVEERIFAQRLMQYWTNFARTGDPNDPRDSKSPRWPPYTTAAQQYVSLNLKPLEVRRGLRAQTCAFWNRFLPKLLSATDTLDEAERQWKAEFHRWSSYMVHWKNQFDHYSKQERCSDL

[6] = Inhibition of rat serum BuChE using butyrylthiocholine chloride as substrate after 15 mins by Ellman's method
In short: as §1

[7] = Selectivity index, ratio of IC50 for equine serum BuChE to IC50 for electric eel AChE
[8] = target: Acetylcholinesterase (Electrophorus electricus) (UniProt O42275); assay: Mixed type inhibition of electric eel AChE using acetylthiocholine iodide as substrate up to 1 uM preincubated for 15 mins followed by substrate addition by Lineweaver-Burk plot analysis
In short: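 Purified Electrophorus electricus AChE (0.5 units/mL) in 0.1 M phosphate buffer pH 8.0 with 0.2% DTNB. Three inhibitor concentrations pre-incubated with enzyme for 15 min at 37°C, then acetylthiocholine iodide added at varying concentrations. Hydrolysis followed at 412 nm; no-inhibitor controls run in parallel. Weighted least-squares double-reciprocal analysis; Ki taken from the x-intercept of a secondary slope replot.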

[9] = target: T2, Amine oxidase [flavin-containing] A (Homo sapiens, UniProt P21397); assay: Inhibition of recombinant human MAO-A expressed in baculovirus infected BTI insect cells using kynuramine as substrate after 30 mins by fluorescence assay
T2 sequence (P21397 whole entry): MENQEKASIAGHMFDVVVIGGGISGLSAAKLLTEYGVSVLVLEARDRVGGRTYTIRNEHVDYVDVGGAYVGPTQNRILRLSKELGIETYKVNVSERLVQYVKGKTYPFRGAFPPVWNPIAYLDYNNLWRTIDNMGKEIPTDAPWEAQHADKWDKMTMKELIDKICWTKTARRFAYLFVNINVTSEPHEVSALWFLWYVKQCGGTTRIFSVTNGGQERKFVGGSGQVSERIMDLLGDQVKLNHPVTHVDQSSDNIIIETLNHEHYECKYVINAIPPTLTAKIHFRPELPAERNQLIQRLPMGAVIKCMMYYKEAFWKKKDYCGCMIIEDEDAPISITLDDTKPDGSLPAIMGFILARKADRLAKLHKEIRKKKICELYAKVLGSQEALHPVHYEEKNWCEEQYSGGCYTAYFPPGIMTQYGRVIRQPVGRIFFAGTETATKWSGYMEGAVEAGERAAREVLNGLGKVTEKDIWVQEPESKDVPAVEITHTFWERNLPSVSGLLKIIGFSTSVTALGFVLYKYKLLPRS

[10] = target: T3, Amine oxidase [flavin-containing] B (Homo sapiens, UniProt P27338); assay: biochemical; format: cell-based
T3 sequence (P27338 whole entry): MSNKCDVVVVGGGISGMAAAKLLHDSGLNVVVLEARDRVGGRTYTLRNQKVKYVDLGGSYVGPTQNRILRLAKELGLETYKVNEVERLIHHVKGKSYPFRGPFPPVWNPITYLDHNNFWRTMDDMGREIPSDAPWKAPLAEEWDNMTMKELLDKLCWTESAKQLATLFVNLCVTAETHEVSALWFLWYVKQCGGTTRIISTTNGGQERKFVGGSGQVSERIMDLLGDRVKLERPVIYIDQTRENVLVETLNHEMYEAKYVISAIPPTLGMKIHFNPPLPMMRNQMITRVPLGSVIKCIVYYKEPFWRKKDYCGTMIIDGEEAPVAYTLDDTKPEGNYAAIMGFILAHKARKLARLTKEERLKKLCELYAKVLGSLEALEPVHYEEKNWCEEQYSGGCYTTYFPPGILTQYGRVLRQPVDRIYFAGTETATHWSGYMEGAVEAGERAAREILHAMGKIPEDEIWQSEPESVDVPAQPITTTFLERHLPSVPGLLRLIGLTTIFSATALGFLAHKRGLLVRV

[11] = organism: Homo sapiens; assay: Selectivity index, ratio of IC50 for recombinant human MAO-B to IC50 for recombinant human MAO-A
[12] = system: PC-12; assay: Cytotoxicity against rat PC12 cells assessed as decrease in cell viability up to 10 uM after 24 hrs by MTT assay; format: cell-based; details: pc-12, 24 h
[13] = system: PC-12; assay: Cytotoxicity against rat PC12 cells assessed as decrease in cell viability at 100 uM after 24 hrs by MTT assay; format: cell-based; details: pc-12, 24 h
[14] = target: Acetylcholinesterase (Electrophorus electricus) (UniProt O42275); assay: Inhibition of electric eel AChE at 25 uM using acetylthiocholine chloride as substrate after 15 mins by Ellman's method relative to control
[15] = target: Cholinesterase (Equus caballus) (UniProt P81908); assay: Inhibition of equine serum BuChE at 25 uM using butyrylthiocholine chloride as substrate after 15 mins by Ellman's method relative to control
[16] = organism: Rattus norvegicus; assay: Inhibition of rat serum BuChE at 25 uM using butyrylthiocholine chloride as substrate after 15 mins by Ellman's method relative to control
[17] = target: T4, Acetylcholinesterase (Rattus norvegicus) (UniProt P37136); details: at 25 µM
T4 sequence (whole entry): T1 sequence (P37136 whole entry)

Chain of Acetylcholinesterase (Electrophorus electricus, UniProt O42275) (O42275 whole entry): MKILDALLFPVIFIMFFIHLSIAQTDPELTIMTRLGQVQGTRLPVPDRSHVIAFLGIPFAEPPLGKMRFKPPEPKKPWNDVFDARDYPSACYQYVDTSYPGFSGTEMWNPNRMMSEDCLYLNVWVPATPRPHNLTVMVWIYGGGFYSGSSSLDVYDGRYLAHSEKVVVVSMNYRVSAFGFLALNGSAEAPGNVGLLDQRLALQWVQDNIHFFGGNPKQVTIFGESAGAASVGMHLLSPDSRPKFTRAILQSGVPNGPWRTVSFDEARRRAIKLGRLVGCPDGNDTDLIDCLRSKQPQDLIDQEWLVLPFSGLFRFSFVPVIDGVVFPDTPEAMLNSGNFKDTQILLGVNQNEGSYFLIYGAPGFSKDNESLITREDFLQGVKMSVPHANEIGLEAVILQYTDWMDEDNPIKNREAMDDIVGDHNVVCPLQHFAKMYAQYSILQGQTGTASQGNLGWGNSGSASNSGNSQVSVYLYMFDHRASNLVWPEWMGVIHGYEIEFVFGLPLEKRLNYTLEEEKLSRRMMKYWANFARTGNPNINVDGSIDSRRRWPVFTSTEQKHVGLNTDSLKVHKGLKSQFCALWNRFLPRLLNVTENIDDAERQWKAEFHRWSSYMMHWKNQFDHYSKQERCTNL
Chain of Cholinesterase (P81908 whole entry): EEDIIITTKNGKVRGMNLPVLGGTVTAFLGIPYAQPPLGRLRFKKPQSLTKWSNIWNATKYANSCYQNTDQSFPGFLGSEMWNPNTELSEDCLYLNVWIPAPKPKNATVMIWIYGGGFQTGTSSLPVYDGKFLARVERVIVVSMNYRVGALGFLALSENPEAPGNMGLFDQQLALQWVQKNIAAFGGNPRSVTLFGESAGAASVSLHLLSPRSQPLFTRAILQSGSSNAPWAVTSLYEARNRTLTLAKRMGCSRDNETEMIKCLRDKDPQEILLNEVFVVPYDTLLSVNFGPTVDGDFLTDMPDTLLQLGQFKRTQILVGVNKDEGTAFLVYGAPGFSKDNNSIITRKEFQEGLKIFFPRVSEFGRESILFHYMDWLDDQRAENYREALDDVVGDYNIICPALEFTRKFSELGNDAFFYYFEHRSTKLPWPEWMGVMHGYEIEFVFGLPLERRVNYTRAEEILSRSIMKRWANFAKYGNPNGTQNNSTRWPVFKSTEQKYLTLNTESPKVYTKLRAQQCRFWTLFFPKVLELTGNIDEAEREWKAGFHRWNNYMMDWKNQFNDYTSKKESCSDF
Chain of Acetylcholinesterase (Electrophorus electricus) (O42275 24-633 limits assumed): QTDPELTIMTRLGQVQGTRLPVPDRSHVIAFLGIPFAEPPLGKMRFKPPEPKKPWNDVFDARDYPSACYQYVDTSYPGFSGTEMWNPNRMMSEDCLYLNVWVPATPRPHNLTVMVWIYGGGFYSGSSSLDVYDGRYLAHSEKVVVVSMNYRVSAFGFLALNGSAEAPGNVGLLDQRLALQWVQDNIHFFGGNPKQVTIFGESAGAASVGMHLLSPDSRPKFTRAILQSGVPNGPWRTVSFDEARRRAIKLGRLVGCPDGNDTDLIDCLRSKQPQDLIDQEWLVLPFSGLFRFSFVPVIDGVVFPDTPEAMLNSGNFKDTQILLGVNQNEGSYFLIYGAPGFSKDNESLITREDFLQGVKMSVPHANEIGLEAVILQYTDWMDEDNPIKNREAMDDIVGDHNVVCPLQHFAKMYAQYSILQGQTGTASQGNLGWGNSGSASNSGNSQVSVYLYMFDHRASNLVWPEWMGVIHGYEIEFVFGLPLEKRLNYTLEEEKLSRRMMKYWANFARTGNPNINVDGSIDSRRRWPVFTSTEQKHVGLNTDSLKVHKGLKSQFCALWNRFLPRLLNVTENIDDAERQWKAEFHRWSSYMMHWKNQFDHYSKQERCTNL
Chain of Cholinesterase (Equus caballus) (P81908 whole entry): as the sequence (P81908 whole entry) above

## Cn1c(=O)c2c(ncn2C)n(C)c1=O [CAFFEINE]
[1]
  Papp at 18 h, 100 ug/ml: 1.28 to 1.3 ×10⁻⁶ cm/s

## CCn1cc(C(=O)O)c(=O)c2cc(F)c(N3CCNCC3)cc21 [NORFLOXACIN]
[1]
  Papp at 18 h, 100 ug/ml: 0.1 to 0.42 ×10⁻⁶ cm/s

## CN1C(C(=O)Nc2ccccn2)=C(O)c2ccccc2S1(=O)=O [PIROXICAM]
[1]
  Papp at 18 h, 100 ug/ml: 0.72 to 2.5 ×10⁻⁶ cm/s

## O=C1CCc2ccc(OCCCCCCN3CCC(Cc4ccccc4)CC3)cc2N1
[2]
  Ratio IC50: 1.9
[3]
  IC50: 0.56 µM
[4]
  IC50: 2.3 µM
[5]
  IC50: 1.9 µM
[6]
  IC50: 3.6 µM
[7]
  Ratio IC50: 4.1
[8]
  inhibition: Active
[9]
  IC50: 0.3 µM
[10]
  IC50: 1.4 µM
[11]
  Ratio IC50: 4.7
[12]
  Activity: Non-Toxic
[13]
  Activity: 87.3%
[1]
  Papp at 18 h, 100 ug/ml: 25.6 ×10⁻⁶ cm/s

## Cn1c(=O)c2[nH]cnc2n(C)c1=O.O [THEOPHYLLINE]
[1]
  Papp at 18 h, 100 ug/ml: 0.1 to 0.12 ×10⁻⁶ cm/s

## CCn1cc(C(=O)O)c(=O)c2cc(F)c(N3CCNCC3)nc21 [ENOXACIN]
[1]
  Papp at 18 h, 100 ug/ml: 0.47 to 0.9 ×10⁻⁶ cm/s

## Clc1cccc(Cl)c1N=C1NCCN1 [CLONIDINE]
[1]
  Papp at 18 h, 100 ug/ml: 5.1 to 5.3 ×10⁻⁶ cm/s

## O=C1CCc2ccc(OCCCCCCN3CCC(N4CCCC4)CC3)cc2N1
[2]
  Ratio IC50: 1.6
[3]
  IC50: 5.3 µM
[4]
  IC50: 32.7 µM
[5]
  IC50: 12.3 µM
[6]
  IC50: 20.2 µM
[7]
  Ratio IC50: 6.2
[9]
  IC50: 6.2 µM
[10]
  IC50: 18.3 µM
[11]
  Ratio IC50: 3

## C#CCN(CCCCCCOc1ccc2c(c1)NC(=O)CC2)Cc1ccccc1
[2]
  Ratio IC50: 1.9
[3]
  IC50: 13.7 µM
[4]
  IC50: 2.4 µM
[5]
  IC50: 13 µM
[6]
  IC50: 24.5 µM
[7]
  Ratio IC50: 0.2
[9]
  IC50: 1 µM
[10]
  IC50: 3.8 µM
[11]
  Ratio IC50: 3.8

## O=C1CCc2ccc(OCCCN3CCN(Cc4ccccc4)CC3)cc2N1
[2]
  Ratio IC50: 2.7
[3]
  IC50: 1.3 µM
[4]
  IC50: 19.4 µM
[5]
  IC50: 12.6 µM
[6]
  IC50: 34.2 µM
[7]
  Ratio IC50: 14.9
[9]
  IC50: 6.6 µM
[10]
  IC50: 21.8 µM
[11]
  Ratio IC50: 3.3

## O=C1CCc2ccc(OCCCCCCN3CCc4ccccc4C3)cc2N1
[2]
  Ratio IC50: 1.1
[3]
  IC50: 8.2 µM
[4]
  IC50: 1.2 µM
[5]
  IC50: 10.8 µM
[6]
  IC50: 11.7 µM
[7]
  Ratio IC50: 0.1
[9]
  IC50: 3.4 µM
[10]
  IC50: 4.4 µM
[11]
  Ratio IC50: 1.3

## O=C1CCc2ccc(OCCCCCCN3CCCCC3)cc2N1
[2]
  Ratio IC50: 4.5
[3]
  IC50: 17.8 µM
[4]
  IC50: 14.1 µM
[5]
  IC50: 6 µM
[6]
  IC50: 27.2 µM
[7]
  Ratio IC50: 0.8
[9]
  IC50: 9.4 µM
[10]
  IC50: 31.7 µM
[11]
  Ratio IC50: 3.4

## O=C1CCc2ccc(O)cc2N1
[14]
  inhibition: < 5%
[15]
  inhibition: < 5%
[16]
  inhibition: < 5%
[17]
  inhibition: < 5%

## CC(C)N1CCN(CCCCCOc2ccc3c(c2)NC(=O)CC3)CC1
[2]
  Ratio IC50: 0.9
[3]
  IC50: 0.9 µM
[4]
  IC50: 3.2 µM
[5]
  IC50: 3.2 µM
[6]
  IC50: 2.7 µM
[7]
  Ratio IC50: 3.5
[9]
  IC50: 8.2 µM
[10]
  IC50: 8.1 µM
[11]
  Ratio IC50: 1

## C#CCN(CCCOc1ccc2c(c1)NC(=O)CC2)Cc1ccccc1
[2]
  Ratio IC50: 1.2
[3]
  IC50: 23.5 µM
[4]
  IC50: 29.5 µM
[5]
  IC50: 26 µM
[6]
  IC50: 30.3 µM
[7]
  Ratio IC50: 1.3
[9]
  IC50: 9 µM
[10]
  IC50: 7.3 µM
[11]
  Ratio IC50: 0.8

## O=C1CCc2ccc(OCCCCCN3CCc4ccccc4C3)cc2N1
[2]
  Ratio IC50: 1.4
[3]
  IC50: 9.1 µM
[4]
  IC50: 0.9 µM
[5]
  IC50: 7.8 µM
[6]
  IC50: 11.2 µM
[7]
  Ratio IC50: 0.1
[9]
  IC50: 4.6 µM
[10]
  IC50: 5.9 µM
[11]
  Ratio IC50: 1.3
